Test system: MS2 coat protein
Experiment: apparent Kd, MS2 coat protein; higher = weaker binding; RNA-MaP array; FMN 200 µM where present
Summary of the method: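 The apparent Kd is reported as the median of filtered per-cluster binding-curve fits. To get these curves, designs transcribed by stalled E. coli RNA polymerase on Illumina sequencing-chip clusters were titrated with SNAP-549-labelled MS2 coat protein from 0.7 or 1.5 nM, doubling to 3 µM. Titrations were run without and then with constant ligand in 100 mM Tris-HCl pH 7.5, 80 mM KCl, 4 mM MgCl2, BSA, DTT, yeast tRNA and Tween-20, and green signal was normalised to red-channel RNA signal and control-cluster median Fmax.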

[1] = designed as: OFF switch for flavin mononucleotide, no ligand
[2] = ligand present: flavin mononucleotide, designed as: OFF switch for flavin mononucleotide
[3] = designed as: ON switch for flavin mononucleotide, no ligand
[4] = ligand present: flavin mononucleotide, designed as: ON switch for flavin mononucleotide

AGAGCCUCGUGAGGAUAUACAUGAGGAUCACCCAUGUAAAUGAAUGAACGGAGGAAACUCCGAAUGUAGAAGGCACGAGGCUCA
apparent Kd [1]: 27.9 nM | apparent Kd [2]: 166 nM

AGCGGAUUGUAGAAGGGUGACAUGAGGAUCACCCAUGUUCAAAUGCGAUUUACGGUAAUUGAUCCACAGGAUAUACAGUCCGAG
apparent Kd [3]: 905 nM | apparent Kd [4]: 178 nM

UGUCCAUAGCAGAAGGACAUGAGGAUCACCCAUGUAAUCAUACAAAUAUAUGUAGGAUAUGCUAUGGACUAAGAGCGAAAGCUC
apparent Kd [1]: 6.14 nM | apparent Kd [2]: 6.74 nM

CGCUACUGCCAGAAGGACAUGAGGAUCACCCAUGUAGGAUAUGGGUGACGAGGACCAGUGUAGAGAAACUACGCUACAGUAGCG
apparent Kd [3]: 89.4 nM | apparent Kd [4]: 47.5 nM

GCCAGGAUGUGAGGAUAUGCUGAGGAUACUUCAGCAGAAGGCACAUGAGGAUCACCCAUGUACACUUAUCAUAAAUACCCUGGC
apparent Kd [1]: 13.4 nM | apparent Kd [2]: 16.3 nM

GUUGUUUCUGAGGAUAUUAUUUUUUUCGAUUGAUAAGAAGGCAGUACAUGAGGAUCACCCAUGUGGGUUGUCUG
apparent Kd [1]: 37.2 nM | apparent Kd [2]: 150 nM

CGGCAAGUCACAGGAUAUGGUGAUGUACAUGAGGAUCACCCAUGUCCGUCUUCUCUCACAAGAUGCCAGAAGGGUGACUUCCAG
apparent Kd [3]: 946 nM | apparent Kd [4]: 140 nM

UGAGCUUGAGGAUAUACAUGAGGAUCACCCAUGUUGAGCUUGAGGAUCUUCGAGUUCGGUAGAAGGCGAGUUCG
apparent Kd [1]: 16 nM | apparent Kd [2]: 33 nM

CAGUAAUUCGAAGGAUAUGGUUACAUGAGGAUCACCCAUGUAUUUUUUGUGAUCUUAAAAUUGAUCCAGAAGGUCGAAUUACUG
apparent Kd [1]: 177 nM | apparent Kd [2]: 373 nM

CUGUUCCAUGUAGGAUAUGCAUAUUCUCAUUAUGCAGAAGGACAUGAGGAUCACCCAUGUAUGUUAUUAUCAUAUGUUACAUGU
apparent Kd [1]: 34.3 nM | apparent Kd [2]: 241 nM

ACAUGAGGAUCACCCAUGUUAAACGAGGAUAUUUGACUGCACAUGAGGUUCGCCCAUGUCCUGCCGAAGAAGGUGUGAAUAAUU
apparent Kd [3]: 17.6 nM | apparent Kd [4]: 13.5 nM

CACGUCUGAGGAUAUCGUUUUUUGUACAUGAGGAUCACCCAUGUCCAAUUUUGUAUAUUACGAGAAGGCAGUGGAA
apparent Kd [1]: 12.9 nM | apparent Kd [2]: 19.7 nM

GGAUAGGACCGAGGAUAUACGUGCUAGAGAUACUAGCAAAAUUUCCUCACAUGAGGAUCACCCAUGUAGAAGGCUGUCCUAUCG
apparent Kd [1]: 5.78 nM | apparent Kd [2]: 12.5 nM

ACAUGUUAUACAGGAUAUGUUAUACAAUAAUCAAUCAGUUAUUAUGAUUUUACAGAAGGGUAUACAUGAGGAUCACCCAUGUUA
apparent Kd [1]: 31.5 nM | apparent Kd [2]: 33.8 nM

GACACGUGAGGAUAUACAUGAGGAUCACCCAUGUAAGUACACGUGGCUGUUCCUGCAUGUAGAAGGCACGCAUU
apparent Kd [1]: 22.8 nM | apparent Kd [2]: 17.2 nM

AUCAGCUCGUCAGGAUAUACGUCACUGCGUCGGCAGUGUGGUAAGAUCACAUGAGGAUCACCCAUGUAGAAGGGACGAGCUGAU
apparent Kd [1]: 14.4 nM | apparent Kd [2]: 280 nM

GGGUACAUCGGAGGAUAUCAUGUAAAUACAUGAGGAUCACCCAUGUCGAUGGAGACAUCGGAGAUUGAGAAGGCCGGUGUACCG
apparent Kd [3]: 165 nM | apparent Kd [4]: 9.9 nM

GAGCGAAAGCUCAAUGUCGAUAGCAGAAGGACAUCCUUAAACAUGAAAACAUGAGGAUCACCCAUGUAGGAUAUGCUAUCGACU
apparent Kd [1]: 7.31 nM | apparent Kd [2]: 9.1 nM

AAGUAGGUAGGAUAUACAUGGAUAUACAUUCAUGUGGACCUACAUGAGGAUCACCCAUGUAGAAGGACCUACUA
apparent Kd [1]: 36.9 nM | apparent Kd [2]: 79.1 nM

UUAAAUCAUGUAGGAUAUGCAUGGCGAAGCUACGCAGAAGGACAUGAGGAUCACCCAUGUGCUAGCUACCGAGUACGGUGGCAA
apparent Kd [1]: 64.9 nM | apparent Kd [2]: 251 nM

UAAUUUAACAAGAAGGCUAACAUGAGGAUCACCCAUGUUGUACAUGGAUAUAGAGGAUAUUGCUAAUAAUUAUUUAUCAUAAUU
apparent Kd [1]: 24.2 nM | apparent Kd [2]: 19.2 nM

AAAUAAAGGACUAAGGAUAUAUCACAUGAAACAUGAGGAUCACCCAUGUAAUAAUACAAAGGGUGAUAGAAGGUAGUCCACAAACA
apparent Kd [3]: 55.7 nM | apparent Kd [4]: 20.5 nM

AGAAAACAUGAGGAUCACCCAUGUCAGGAUAUCCUGCGGCAAUACACGCCGCGUUGUCGGAGAAGGGACAGGGA
apparent Kd [1]: 39 nM | apparent Kd [2]: 102 nM

UGCGGAAGAGGAUAUACGUAGAACUAGGUUCAUGUAAAACUACAUGAGGAUCACCCAUGUAGAAGGCUUUCGCU
apparent Kd [1]: 15.9 nM | apparent Kd [2]: 20.4 nM

GGUGCUAUGUAGAAGGCAGAUCUGAUUCAGAUCUGAGGAUAUACAUGAGGAUCACCCAUGUUAUGCACCAGCACGAGAGUGCAC
apparent Kd [1]: 7.57 nM | apparent Kd [2]: 13.3 nM

AUUUGACACGUAGGAUAUCGCUCAAAUUUAACACGAGAAGGACGAACAUGAGGAUCACCCAUGUAACAUGGAGUAGUUUAUUUG
apparent Kd [1]: 76.6 nM | apparent Kd [2]: 111 nM

CGGAUGUGAGGAUAUACAUGAGGAUCACCCAUGUGAGCCAGCUAGAUGACUGGCUCGUGUAGAAGGCACGUCUG
apparent Kd [1]: 13.5 nM | apparent Kd [2]: 29.3 nM

GUGGGACAUGAGGAUCACCCAUGUGGGAGGGAACGAGGAUAUGUGAGGAGCGAGAAGUGAACAGAAGGCGUGGUUG
apparent Kd [3]: 82.8 nM | apparent Kd [4]: 51.4 nM

UAGGGCGAGUUAUGUACAAGAUACAUGAGGAUCACCCAUGUGUAGGAUAUGACCCUUAUCGCUGGUCAGAAGGGCACGAGAAUC
apparent Kd [1]: 74.1 nM | apparent Kd [2]: 94.2 nM

AGCUGUGGCCGAGGAUAUCUGUUCCAUAAAACCGAAAUAUAAUCGGACAUGAGGAUCACCCAUGUAGAGAAGGCGGUCUCAGCA
apparent Kd [1]: 23.9 nM | apparent Kd [2]: 26.4 nM

AAAUUGCUAGAGGAUAUCGGAUAGGAUCUAUCGCGAGAAGGUUGGACAUGAGGAUCACCCAUGUUCUGUUGGGA
apparent Kd [1]: 24.4 nM | apparent Kd [2]: 26.1 nM

CGAGUGUAAGGAUAUUCGGCACUAGGGACCACCCUAGUGUAGAAGAAGGUACAUGAGGAUCACCCAUGUGGUUA
apparent Kd [1]: 369 nM | apparent Kd [2]: 428 nM

UGAUCGAGAGAUCUUAGAUUCUGGUAGGAUAUACAUUAUAAAAGCUUUACAUGAGGAUCACCCAUGUAGAAGGACUAGAGUCUA
apparent Kd [2]: 7.92 nM

UAAGUUGAGGAGAAGGGAGCACAUGAGGAUCACCCAUGUGGUUCUUUGUGCUCAGGAUAUCCAUGGAGCUCCAACGCGUUCCCG
apparent Kd [1]: 63.1 nM | apparent Kd [2]: 10.3 nM

AGCACGAAAGUGCAACGAUGUACGAGAAGGACAUGAGGAUCACCCAUGUAAGCAGUAACUGCAAUGUAGGAUAUCGUACAUCGA
apparent Kd [1]: 8.41 nM | apparent Kd [2]: 12 nM

AGAACAUGAGGAUCACCCAUGUAAAGGUCGGUCAAUAAGGGUGAGGAUAUGCUUAAAAUAAGGUAGCAGAAGGUGCUUGGUGCA
apparent Kd [3]: 713 nM | apparent Kd [4]: 603 nM

AAAAAACAUGAGGAUCACCCAUGUAAGGAUAUGCGAAAAAAAAAAAAAAAAAAAAAAAGCAGAAGGUACAAAAA
apparent Kd [1]: 99.1 nM | apparent Kd [2]: 94.9 nM

GGUGCGAUGUAGAAGGCAGAUCUGAUUCAGAUCUGAGGAUAUACAUGAGGAUCACCCAUGUUACGCACCAGCACGAGAGUGCAA
apparent Kd [1]: 6.18 nM | apparent Kd [2]: 11.1 nM

GCCUUAUCCGUCAGGAUAUACAUUUUUUUUUUGUUGUAGAAGGGACAUGAGGAUCACCCAUGUACAUUACAUUG
apparent Kd [1]: 25.8 nM | apparent Kd [2]: 28.9 nM

UUACGUCCCGUUUACAUGAGGAUCACCCAUGUCGAAAGAGCGGAGGAUAUGCUACCUAGUUGGUAGCAGAAGGUUGCAACGUCG
apparent Kd [3]: 17.7 nM | apparent Kd [4]: 28.3 nM

CCUGGAUCAUGAGGAUAUGGCACCUUAUUGGUGCCAGAAGGCAUGUCUUUUGACAUGAGGAUCACCCAUGUAAUAAAUUCCAGG
apparent Kd [3]: 933 nM | apparent Kd [4]: 131 nM

UCCCAGUAAGGAUAUCAGGCAAGUCUCCGGGAGCUUAGUCGUGAGAAGGUACAUGAGGAUCACCCAUGUGAUUG
apparent Kd [1]: 58 nM | apparent Kd [2]: 211 nM

AAGGAUAGAGGAUAUACAUAGAUACAGAUUCGUGUAGUCCUACAUGAGGAUCACCCAUGUAGAAGGCUAUCCUA
apparent Kd [1]: 11.8 nM | apparent Kd [2]: 22.9 nM

CCGCGCAUAGGAUAUUAAUCUCACGACAUGAGGAUCACCCAUGUAACUCUGUGUGCGAUCUAAGAAGGGUGGGCUU
apparent Kd [1]: 28.8 nM | apparent Kd [2]: 24 nM

AAAAGCUCAGGAUAUACGGUCUGUUGUUGAGAAAUAUCGAAACAUGAGGAUCACCCAUGUAGAAGGGAGCGAAA
apparent Kd [1]: 223 nM | apparent Kd [2]: 599 nM

AGUCAGAGCAGAGGAUAUAUACAUGAGGAUCACCCAUGUGACUGACUACGCUAGAAAUAGCAUGUAUAGAAGGCUGCUCUGACA
apparent Kd [1]: 344 nM | apparent Kd [2]: 911 nM

UGAGAGUGAGGAUAUACGUCGCUGGUCCCGAUGGACGCAUGACAUGAGGAUCACCCAUGUAGAAGGCAUUUCCC
apparent Kd [1]: 33.8 nM | apparent Kd [2]: 128 nM

UGCAUGCUAGGAUAUACGAAACAUUAGGGUUCGUCGUAUGAACAUGAGGAUCACCCAUGUAGAAGGAGCGUGCU
apparent Kd [1]: 18.4 nM | apparent Kd [2]: 34.3 nM
